PAFAH1B2 inh = blocks human PAF acetylhydrolase 1b catalytic subunit 2. hit rate 1.2% among 340,000. inhibition, % at 3.39 µM. P68402. recombinant PAFAH1B2, FP-rhodamine activity probe, fluorescence polarization;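 active = inhibition above the mean of all tested compounds plus 3 SD, cut at about 24% in these data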;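 note: 0% = enzyme with DMSO and 100% = wells lacking PAFAH1B2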
Target sequence (P68402 whole entry, looked up): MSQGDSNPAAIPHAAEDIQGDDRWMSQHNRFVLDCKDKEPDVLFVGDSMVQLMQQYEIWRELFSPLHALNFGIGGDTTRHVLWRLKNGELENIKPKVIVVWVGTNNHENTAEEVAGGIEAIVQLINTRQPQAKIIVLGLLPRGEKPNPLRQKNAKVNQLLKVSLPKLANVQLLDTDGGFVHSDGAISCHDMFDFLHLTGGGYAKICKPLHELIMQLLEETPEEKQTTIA
PAFAH1B3 FP inh = blocks human PAF acetylhydrolase 1B catalytic subunit 3 | Q15102 | inhibition, % at 3.39 µM | AID 492972 | recombinant PAFAH1B3, FP-rhodamine probe, fluorescence polarization | hit rate 0.28% among 340,000;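 active = inhibition above the screen-wide average of all tested compounds plus 3 SD, cut at about 25% in these data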;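 note: 0% = enzyme with DMSO only and 100% = wells lacking PAFAH1B3 protein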
ARFGAP1 inhibitor = inhibitors of rat ARFGAP1 | Arfgap1-stimulated ARF1 GTP hydrolysis, GDP FP detection | inhibition, % at 16.5 µM | hit rate 0.26% among 360,000 | Q62848;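 active = inhibition above a per-plate limit, mean inhibition of low control wells plus 3 SD, cut at about 25% in these data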;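 note: 0% = DMSO wells with enzyme and 100% = wells lacking Arfgap1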
Target sequence (Q62848 1-136 limits assumed): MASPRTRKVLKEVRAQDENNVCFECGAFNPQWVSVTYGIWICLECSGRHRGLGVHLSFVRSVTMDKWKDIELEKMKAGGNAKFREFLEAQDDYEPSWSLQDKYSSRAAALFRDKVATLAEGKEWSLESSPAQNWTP
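Replicates: Single well per compound | Assay system: Truncated rat Arfgap1 GAP domain | Control set: No-Arfgap1 wells (100%) versus DMSO full-reaction wells (0%) | Times: Enzyme reaction 120 min at 25 °C after 20 min preincubation | Reagent: Human ARF1(Δ1-17)-GTP substrate | Measured by: Tracer-displacement fluorescence polarization with EDTA stop, 620/688 nm | Measure: Percent inhibition of Arfgap1-stimulated GTP hydrolysis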
PAFAH2 inh = inhibitors of human PAFAH2; Q99487; recombinant PAFAH2, FP-rhodamine activity probe, fluorescence polarization; inhibition, % at 3.39 µM; hit rate 0.99% among 340,000;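 active = inhibition above the mean over all tested compounds plus 3 SD, cut at about 30% in these data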;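 note: inhibitors block probe labeling of enzyme so polarization drops; 0% = enzyme with DMSO and 100% = wells lacking PAFAH2 protein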
pPAFAH inh = pPAFAH (human) enzyme inhibition; inhibition, % at 3.39 µM; AID 463082; hit rate 1.5% among 330,000; Q13093; recombinant pPAFAH, FP-rhodamine probe fluorescence polarization;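 active = inhibition above the mean inhibition across the screen plus 3 SD, cut at about 25% in these data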;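 note: inhibitors block binding of the rhodamine activity-based probe so polarization drops; 0% = enzyme with DMSO and 100% = wells lacking pPAFAH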
ASAP1 GAP inh = ASAP1 ArfGAP inhibition; hit rate 0.19% among 360,000; ASAP1-stimulated ARF1 GTP hydrolysis, GDP FP detection; inhibition, % at 16.5 µM; Q9ULH1; AID 624377; in the data active = inhibition above about 25%;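 note: 0% = vehicle with enzyme and substrate and 100% = no enzyme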
PAFAH2 FP conf = PAFAH2 (human) inhibition, confirmed. shares compounds with PAFAH2 inh. recombinant PAFAH2, FP-rhodamine activity probe, fluorescence polarization. inhibition, % at 3.39 µM. hit rate 65% among 2,300;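 active = mean inhibition over three repeats above a set limit taken from the earlier primary screen, cut at about 30% in these data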;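 note: inhibitor blocks binding of rhodamine activity probe so polarization falls; 0% = enzyme with DMSO and 100% = wells lacking PAFAH2 protein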
Numbers without * were called inactive. This is a sample that favours compounds with a hit; in the whole collection about 2.7% have one here.

COc1ccc(S(=O)(=O)c2ccc(O)cc2)cc1 was read as PAFAH1B2 inh 8, PAFAH1B3 FP inh 7, ARFGAP1 inhibitor -9, PAFAH2 inh 4, pPAFAH inh 0 and ASAP1 GAP inh -5.
For O=C(COC(=O)c1ccc(O)cc1)Nc1ncc(Cl)cc1Cl the results were PAFAH1B2 inh 2, PAFAH1B3 FP inh -1, ARFGAP1 inhibitor 2, PAFAH2 inh 38*, pPAFAH inh 8, ASAP1 GAP inh -11 and PAFAH2 FP conf 29.
Screening NC(=O)c1ccc(NC(=O)CCC(=O)c2cccs2)cc1 returned PAFAH1B2 inh -3, PAFAH1B3 FP inh 4, ARFGAP1 inhibitor 1, PAFAH2 inh 6, pPAFAH inh 16 and ASAP1 GAP inh 8.
For COc1ccc(/C=C/C(=O)OCC(=O)Nc2ccc(Cl)cc2F)cc1S(=O)(=O)N1CCOCC1 the results were PAFAH1B2 inh 3, PAFAH1B3 FP inh 4, ARFGAP1 inhibitor 0, PAFAH2 inh 73*, pPAFAH inh 2, ASAP1 GAP inh 0 and PAFAH2 FP conf 48*.
Screening CCc1ccc(NC(=O)c2noc3c2CCC3)cc1 returned PAFAH1B2 inh 8, PAFAH1B3 FP inh 4, ARFGAP1 inhibitor 3, PAFAH2 inh 31*, pPAFAH inh 12, ASAP1 GAP inh 8 and PAFAH2 FP conf 10.
For C[C@H]1CN(C(=O)OC(C)(C)C)CCN1c1ccc(Br)c(C#N)c1 the results were ARFGAP1 inhibitor -4 and ASAP1 GAP inh -7.
`CC(C)(C)S(=O)(=O)c1cnc2c(S(=O)(=O)c3ccccc3)cnn2c1N` gave PAFAH1B2 inh -2, PAFAH1B3 FP inh 1, ARFGAP1 inhibitor 8, PAFAH2 inh 30*, pPAFAH inh 5, ASAP1 GAP inh -1 and PAFAH2 FP conf 0.
For CC1CCCN(C(=O)c2ccc(NS(=O)(=O)c3cccc([N+](=O)[O-])c3)cc2)C1 (stereo not drawn) the results were PAFAH1B2 inh 7, PAFAH1B3 FP inh 8, ARFGAP1 inhibitor 5, PAFAH2 inh 0, pPAFAH inh 6 and ASAP1 GAP inh -2.
For COc1ccc(S(=O)(=O)N(C)C[C@H]2Oc3ccc(NC(=O)Cc4ccccc4)cc3C(=O)N([C@H](C)CO)C[C@@H]2C)cc1 the results were PAFAH1B2 inh 7, PAFAH1B3 FP inh 8, ARFGAP1 inhibitor -7, PAFAH2 inh 3, pPAFAH inh 17 and ASAP1 GAP inh -1.
Screening N#Cc1ccccc1NC(=O)COC(=O)c1ccc(F)cc1F returned PAFAH1B2 inh 1, PAFAH1B3 FP inh 11, ARFGAP1 inhibitor 1, PAFAH2 inh 46*, pPAFAH inh 16, ASAP1 GAP inh 5 and PAFAH2 FP conf 17.
Screening C=CCNC(=S)NNc1nc2c(c(=O)[nH]1)C1(CCCCC1)Cc1ccccc1-2 returned PAFAH1B2 inh 16, PAFAH1B3 FP inh -5, ARFGAP1 inhibitor 3, PAFAH2 inh 7, pPAFAH inh 17 and ASAP1 GAP inh 4.
Screening O=C1C=C(c2cccc3c2Oc2ccccc2S3)C[C@@H](c2ccc3c(c2)OCO3)C1 returned ARFGAP1 inhibitor 5 and ASAP1 GAP inh -7.
Screening CC1=NN(c2ccc(C)cc2)C(=O)/C1=C/c1ccc(-c2cc([N+](=O)[O-])ccc2O)o1 returned PAFAH1B2 inh 11, PAFAH1B3 FP inh 20, ARFGAP1 inhibitor -1, PAFAH2 inh 34*, ASAP1 GAP inh 12 and PAFAH2 FP conf 20.
For O=C(N[C@@H](Cc1cccnc1)C(=O)N1CCC[C@H]1C(=O)NCCc1ccccc1Cl)c1ccccc1 the results were ARFGAP1 inhibitor 7 and ASAP1 GAP inh -5.
For Cc1ccc(C)n1-c1sccc1C(=O)O the results were PAFAH1B2 inh 2, PAFAH1B3 FP inh 9, PAFAH2 inh 46* and PAFAH2 FP conf 25.
`COc1ccc(/C=C/C(=O)OCC(=O)NCCC2=CCCCC2)cc1OC` gave PAFAH1B2 inh -2, PAFAH1B3 FP inh -2, ARFGAP1 inhibitor -8, PAFAH2 inh 65*, pPAFAH inh 6, ASAP1 GAP inh 7 and PAFAH2 FP conf 50*.
